Blank lines part the entries; values can stand above or below the compound they belong to.
Assays:
c‐Kit [1] = biological target: T1, c‐Kit (Homo sapiens, UniProt P10721); test: SCF‐1‐stimulated c‐Kit phosphorylation in Mo7e cells; assay type: cell-based; settings: SCF‐1 2.5 ng/mL
[2] = tested on: CD31‐positive microvessels in SW620 tumor xenografts; test: CD31 immunohistochemistry, microvessel density in SW620 xenograft tumors; assay type: in vivo, nude mice
Procedure, shortened: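 Nude mice (female Balb/cA-nude) bearing subcutaneous SW620 xenografts were dosed orally once daily for 14 days. Tumors were formalin-fixed and paraffin-embedded, and sections were stained for the endothelial marker CD31 with a rabbit anti-mouse antibody and an S-P immunodetection kit. Vessel density was derived from CD31 staining.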

c‐Kit [3] = biological target: T1, c‐Kit; test: Tyrosine kinase ELISA, c‐Kit; assay type: biochemical
HUVEC [4] = test: HUVEC tube‐formation assay on Matrigel; assay type: cell-based, human; settings: 100 nmol/L, 20% FBS, 6 h
Procedure, shortened: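 Matrigel was set at 37°C for 30 min. HUVEC (1 × 10^5/mL) in M199 with 20% FBS and drug were then plated onto it. After 6 h, capillary tube formation was imaged at high magnification.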

EGFR = EGFR (Homo sapiens, UniProt P00533); test: biochemical; assay type: biochemical
c‐Met = c‐Met (Homo sapiens, UniProt P08581); test: Tyrosine kinase ELISA, c‐Met; assay type: biochemical
Chain of c‐Met (P08581 25-1390): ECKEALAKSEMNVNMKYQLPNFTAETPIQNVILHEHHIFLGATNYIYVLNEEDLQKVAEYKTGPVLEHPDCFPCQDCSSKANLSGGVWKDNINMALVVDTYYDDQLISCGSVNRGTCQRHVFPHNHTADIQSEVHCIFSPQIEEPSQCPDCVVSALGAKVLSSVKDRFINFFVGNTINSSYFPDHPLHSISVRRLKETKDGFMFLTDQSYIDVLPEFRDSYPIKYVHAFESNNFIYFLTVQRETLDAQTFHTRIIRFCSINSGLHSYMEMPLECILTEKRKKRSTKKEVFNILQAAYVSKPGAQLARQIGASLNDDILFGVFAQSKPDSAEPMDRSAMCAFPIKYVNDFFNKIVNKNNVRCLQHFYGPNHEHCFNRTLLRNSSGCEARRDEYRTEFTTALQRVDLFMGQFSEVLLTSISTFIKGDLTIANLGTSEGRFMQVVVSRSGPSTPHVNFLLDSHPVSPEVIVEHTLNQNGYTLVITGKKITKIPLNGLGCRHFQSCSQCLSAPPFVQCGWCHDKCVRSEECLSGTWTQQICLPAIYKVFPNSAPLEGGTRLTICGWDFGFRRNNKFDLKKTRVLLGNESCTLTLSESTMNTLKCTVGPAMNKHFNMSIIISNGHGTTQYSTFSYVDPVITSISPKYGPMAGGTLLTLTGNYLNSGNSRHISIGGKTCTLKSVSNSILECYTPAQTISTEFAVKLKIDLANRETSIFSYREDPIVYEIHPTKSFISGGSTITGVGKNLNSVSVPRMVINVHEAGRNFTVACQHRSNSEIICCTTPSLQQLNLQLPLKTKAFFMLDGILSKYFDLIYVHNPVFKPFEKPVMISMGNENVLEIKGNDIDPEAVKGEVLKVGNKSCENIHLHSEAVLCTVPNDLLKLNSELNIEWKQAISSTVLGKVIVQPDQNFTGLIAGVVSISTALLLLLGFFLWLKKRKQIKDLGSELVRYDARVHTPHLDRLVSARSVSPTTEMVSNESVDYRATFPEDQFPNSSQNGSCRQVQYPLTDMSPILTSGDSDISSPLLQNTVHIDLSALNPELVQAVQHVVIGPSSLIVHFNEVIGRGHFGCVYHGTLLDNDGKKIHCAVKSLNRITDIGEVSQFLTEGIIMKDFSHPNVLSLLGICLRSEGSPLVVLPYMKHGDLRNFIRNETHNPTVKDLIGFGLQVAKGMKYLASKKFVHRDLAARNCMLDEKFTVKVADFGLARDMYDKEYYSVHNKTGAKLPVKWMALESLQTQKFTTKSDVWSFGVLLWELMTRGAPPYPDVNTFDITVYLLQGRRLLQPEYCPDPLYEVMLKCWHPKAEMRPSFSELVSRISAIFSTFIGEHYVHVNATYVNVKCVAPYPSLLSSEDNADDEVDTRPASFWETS

SW620 tumor xenografts = test: SW620 tumor xenograft in nude mice; assay type: in vivo
Procedure, shortened: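 Female Balb/cA-nude mice, 5–6 weeks old, received cells subcutaneously in the left axilla and were randomized at 100–200 mm3 tumor volume. Dosing was oral, daily for 18 d (vehicle n = 12, treated n = 6). Tumor volume, calculated as (length × width²)/2, and bodyweight were measured twice weekly. TGI was calculated from treatment start against vehicle. Data are mean ± SEM; Student's t test.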

VEGFR1 = VEGFR1 (Homo sapiens, UniProt P17948); test: Tyrosine kinase ELISA, VEGFR1; assay type: biochemical
HUVEC [5] = test: FBS‐stimulated HUVEC proliferation; assay type: cell-based; settings: Homo sapiens, 72 h, read-out: IC50 FBS‐stimulated HUVEC proliferation
Procedure, shortened: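 HUVEC were isolated from umbilical cord veins and maintained in M199 with 20% FBS plus endothelial cell growth supplement. Cells were exposed to serial drug dilutions with 20% FBS for 72 h. Viability was measured by sulforhodamine B, and IC50 was obtained by curve fitting. Values are mean ± SD of 3 independent experiments.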

[6] = once‐daily dose of 12 mg; cited from earlier work
HER2 [7] = biological target: T2, HER2 (Homo sapiens, UniProt P04626); test: Tyrosine kinase ELISA, HER2; assay type: biochemical
T2 sequence (P04626 23-1255): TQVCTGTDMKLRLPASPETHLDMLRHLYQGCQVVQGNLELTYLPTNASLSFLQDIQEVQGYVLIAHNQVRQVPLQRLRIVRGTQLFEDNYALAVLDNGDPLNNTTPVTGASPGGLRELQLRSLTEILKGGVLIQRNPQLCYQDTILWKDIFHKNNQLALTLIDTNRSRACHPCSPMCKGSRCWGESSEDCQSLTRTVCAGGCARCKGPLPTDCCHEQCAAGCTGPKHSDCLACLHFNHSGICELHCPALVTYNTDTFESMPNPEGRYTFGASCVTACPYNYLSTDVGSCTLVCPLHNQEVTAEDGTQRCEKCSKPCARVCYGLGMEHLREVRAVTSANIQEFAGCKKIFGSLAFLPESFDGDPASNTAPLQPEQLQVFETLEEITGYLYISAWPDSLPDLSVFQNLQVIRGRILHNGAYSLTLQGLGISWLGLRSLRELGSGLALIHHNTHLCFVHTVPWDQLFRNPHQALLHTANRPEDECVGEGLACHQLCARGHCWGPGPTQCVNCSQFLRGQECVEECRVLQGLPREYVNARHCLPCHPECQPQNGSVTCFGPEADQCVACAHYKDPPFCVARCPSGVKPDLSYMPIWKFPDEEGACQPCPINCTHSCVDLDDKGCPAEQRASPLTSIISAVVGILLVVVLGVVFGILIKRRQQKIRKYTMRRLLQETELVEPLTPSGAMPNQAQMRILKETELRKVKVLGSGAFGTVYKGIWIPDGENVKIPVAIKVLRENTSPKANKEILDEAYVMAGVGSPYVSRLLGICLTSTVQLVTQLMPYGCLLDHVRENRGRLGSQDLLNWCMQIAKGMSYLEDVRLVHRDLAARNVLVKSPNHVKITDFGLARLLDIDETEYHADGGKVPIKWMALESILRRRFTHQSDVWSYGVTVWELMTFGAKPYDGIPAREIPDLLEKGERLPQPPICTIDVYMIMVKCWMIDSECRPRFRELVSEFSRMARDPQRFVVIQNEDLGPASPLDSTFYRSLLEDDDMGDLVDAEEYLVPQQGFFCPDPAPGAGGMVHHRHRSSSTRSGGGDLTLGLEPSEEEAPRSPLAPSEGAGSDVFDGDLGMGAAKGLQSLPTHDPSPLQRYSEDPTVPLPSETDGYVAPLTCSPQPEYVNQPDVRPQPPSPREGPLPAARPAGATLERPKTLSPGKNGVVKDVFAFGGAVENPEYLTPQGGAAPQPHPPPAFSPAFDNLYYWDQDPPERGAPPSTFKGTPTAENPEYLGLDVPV

HER2 [8] = biological target: T2, HER2; test: Constitutive HER2 signaling in BT‐474 cells; assay type: cell-based; settings: even at 1000 nmol/L
VEGFR2 [9] = biological target: T3, VEGFR2 (Homo sapiens, UniProt P35968); test: Tyrosine kinase ELISA, VEGFR2; assay type: biochemical
T3 sequence (P35968 20-1356): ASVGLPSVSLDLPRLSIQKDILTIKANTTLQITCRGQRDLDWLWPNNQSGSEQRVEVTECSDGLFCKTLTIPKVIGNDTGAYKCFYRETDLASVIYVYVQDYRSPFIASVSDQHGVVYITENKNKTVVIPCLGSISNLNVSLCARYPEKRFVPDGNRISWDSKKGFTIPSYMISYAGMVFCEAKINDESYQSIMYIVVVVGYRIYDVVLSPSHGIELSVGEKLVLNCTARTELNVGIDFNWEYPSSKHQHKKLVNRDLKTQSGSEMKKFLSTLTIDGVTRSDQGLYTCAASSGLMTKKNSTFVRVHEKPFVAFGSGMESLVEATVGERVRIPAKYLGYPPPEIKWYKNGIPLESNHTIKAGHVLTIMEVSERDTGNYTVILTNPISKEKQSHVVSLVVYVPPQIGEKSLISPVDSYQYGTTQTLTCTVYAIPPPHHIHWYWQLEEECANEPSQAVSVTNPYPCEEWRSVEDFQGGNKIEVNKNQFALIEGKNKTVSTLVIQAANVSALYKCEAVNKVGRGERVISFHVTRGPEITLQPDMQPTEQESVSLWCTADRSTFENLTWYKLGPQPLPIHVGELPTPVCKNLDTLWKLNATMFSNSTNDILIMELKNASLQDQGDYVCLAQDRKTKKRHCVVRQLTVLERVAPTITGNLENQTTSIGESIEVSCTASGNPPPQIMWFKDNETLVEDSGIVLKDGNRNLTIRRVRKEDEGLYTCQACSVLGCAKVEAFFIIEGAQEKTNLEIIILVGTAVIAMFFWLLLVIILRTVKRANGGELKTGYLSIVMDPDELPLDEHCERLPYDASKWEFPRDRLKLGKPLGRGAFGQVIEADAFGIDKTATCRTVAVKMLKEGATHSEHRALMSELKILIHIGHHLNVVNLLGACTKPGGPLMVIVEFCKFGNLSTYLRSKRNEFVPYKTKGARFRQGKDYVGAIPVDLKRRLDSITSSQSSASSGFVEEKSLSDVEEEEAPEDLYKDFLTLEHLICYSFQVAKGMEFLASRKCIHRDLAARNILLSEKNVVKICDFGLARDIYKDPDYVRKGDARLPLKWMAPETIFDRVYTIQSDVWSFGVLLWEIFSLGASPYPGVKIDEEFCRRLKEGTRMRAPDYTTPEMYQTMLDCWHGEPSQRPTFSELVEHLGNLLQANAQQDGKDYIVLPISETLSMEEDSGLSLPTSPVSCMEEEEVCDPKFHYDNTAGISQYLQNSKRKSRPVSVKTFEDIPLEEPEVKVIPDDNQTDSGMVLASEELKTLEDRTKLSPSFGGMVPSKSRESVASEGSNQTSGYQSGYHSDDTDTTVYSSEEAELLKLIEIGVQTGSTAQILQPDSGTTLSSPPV

HUVEC [10] = test: cells; assay type: cell-based; settings: Homo sapiens, 8 h, read-out: IC50 HUVEC migration in response to VEGF
VEGFR3 = VEGFR3 (Homo sapiens, UniProt P35916); test: Tyrosine kinase ELISA, VEGFR3; assay type: biochemical
VEGFR2 [11] = biological target: T3, VEGFR2; test: VEGF‐stimulated VEGFR2 phosphorylation in HUVEC; assay type: cell-based
c‐Src = c‐Src (Homo sapiens, UniProt P12931); test: biochemical; assay type: biochemical
rat aortic rings = test: Rat aortic ring assay; assay type: cell-based; settings: 100 nmol/L, VEGF 50 ng/mL, 7 days
Procedure, shortened: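 Thoracic aortas from 6-week-old male Sprague-Dawley rats were cut into 1-mm rings, embedded in Matrigel and held 1 h at 37°C. M199 containing VEGF-A (50 ng/mL) plus drug was added. After 7 days, sprouting microvessels were counted in 5 random fields.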

panel of tumor cells = test: FBS‐stimulated tumor cell proliferation; assay type: cell-based, human
Procedure, shortened: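 Tumor lines were grown in 10% FBS and treated with serial drug dilutions for 72 h, with sulforhodamine B readout. IC50 was obtained by curve fitting (mean ± SD, 3 independent experiments).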

HUVEC [12] = test: cells; assay type: cell-based; settings: Homo sapiens, 72 h, read-out: IC50 VEGF‐stimulated HUVEC proliferation
PDGFRβ = PDGFRβ (Homo sapiens, UniProt P09619); test: PDGF‐BB‐stimulated PDGFRβ phosphorylation in U‐87MG cells; assay type: cell-based; settings: PDGF‐BB 10 ng/mL

T1 sequence (P10721 26-976): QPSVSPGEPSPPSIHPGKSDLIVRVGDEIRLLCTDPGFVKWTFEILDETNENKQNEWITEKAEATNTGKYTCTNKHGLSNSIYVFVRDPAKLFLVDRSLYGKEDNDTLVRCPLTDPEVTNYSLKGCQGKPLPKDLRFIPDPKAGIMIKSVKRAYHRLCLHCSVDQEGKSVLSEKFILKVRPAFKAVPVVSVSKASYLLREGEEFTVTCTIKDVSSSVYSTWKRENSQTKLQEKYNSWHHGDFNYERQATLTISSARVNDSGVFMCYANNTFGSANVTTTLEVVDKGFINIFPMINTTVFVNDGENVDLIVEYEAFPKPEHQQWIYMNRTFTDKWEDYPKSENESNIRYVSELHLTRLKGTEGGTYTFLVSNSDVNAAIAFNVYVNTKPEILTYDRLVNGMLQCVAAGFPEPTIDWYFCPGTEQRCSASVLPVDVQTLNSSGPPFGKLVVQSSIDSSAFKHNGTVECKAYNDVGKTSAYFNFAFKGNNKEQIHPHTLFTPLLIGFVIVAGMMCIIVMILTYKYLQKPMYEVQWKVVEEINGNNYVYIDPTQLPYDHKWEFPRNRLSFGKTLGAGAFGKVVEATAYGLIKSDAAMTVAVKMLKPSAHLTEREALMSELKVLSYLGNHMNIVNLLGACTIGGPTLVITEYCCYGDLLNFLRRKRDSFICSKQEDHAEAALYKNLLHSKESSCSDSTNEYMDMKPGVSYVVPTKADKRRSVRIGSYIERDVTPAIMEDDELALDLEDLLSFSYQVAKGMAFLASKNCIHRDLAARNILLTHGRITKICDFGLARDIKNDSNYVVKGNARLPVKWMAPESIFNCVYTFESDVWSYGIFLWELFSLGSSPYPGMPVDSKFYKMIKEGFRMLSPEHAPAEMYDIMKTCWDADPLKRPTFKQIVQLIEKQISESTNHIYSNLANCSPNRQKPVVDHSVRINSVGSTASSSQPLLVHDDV

SCF‐1‐stimulated phosphorylation of c‐Kit, AKT and ERK (c‐Kit [1]): inhibited
IC50 (c‐Kit [3]): 14.8 ± 2.5 nM
IC50 (EGFR): > 2000 nM
effect on EGFR kinase activity (EGFR; at 2000 nmol/L): little effect
IC50 (c‐Met): > 2000 nM
effect on c‐Met kinase activity (c‐Met; at 2000 nmol/L): little effect
effect on bodyweight in mice (SW620 tumor xenografts; SW620 xenograft, all groups, during the course of the experiment): little effect on bodyweight
IC50 (VEGFR1): 26.9 ± 7.7 nM
IC50 (HER2 [7]): > 2000 nM
effect on HER2 kinase activity (HER2 [7]; at 2000 nmol/L): little effect
potency relative to sunitinib for inhibition of VEGF2/3 (VEGFR2 [9]): 20 fold
IC50 (VEGFR2 [9]; IC50 VEGFR2 kinase, ELISA, recombinant tyrosine kinase, mean ± SD (n = 3)): < 1 nM
IC50 (VEGFR3): 0.7 ± 0.1 nM
VEGF‐stimulated ERK1/2 phosphorylation (VEGFR2 [11]): inhibited
effect on VEGF‐stimulated VEGFR2 phosphorylation (VEGFR2 [11]; 0.1 nmol/L): clear inhibitory effect
IC50, VEGF‐stimulated intracellular phosphorylation of VEGFR2 (VEGFR2 [11]; […] treatment, VEGF 20 ng/mL 10 min): subnanomolar
IC50 (c‐Src): > 2000 nM
effect on c‐Src kinase activity (c‐Src; at 2000 nmol/L): little effect
IC50 (panel of tumor cells; Homo sapiens, 72 h, read-out: IC50 FBS‐stimulated tumor cell proliferation): 3000 to 12500 nM
tumor cell IC50 relative to IC50 for VEGF‐stimulated HUVEC proliferation (panel of tumor cells; greater than HUVEC value): more than 10 000 fold
PDGF‐BB‐stimulated phosphorylation of PDGFRβ, AKT and ERK (PDGFRβ): inhibited
SMILES: COc1cc2c(Oc3ccc4[nH]c(C)cc4c3F)ccnc2cc1OCC1(N)CC1.Cl.Cl [Anlotinib, 1‐[[[4‐(4‐fluoro‐2‐methyl‐1H‐indol‐5‐yloxy)‐6‐methoxyquinolin‐7‐Yl]oxy]methyl]cyclopropanamine dihydrochloride]
inhibition rate of CD31‐positive microvessels (microvessel density) ([2]; 0.75 mg/kg oral daily): 48.9%
inhibition rate of CD31‐positive microvessels (microvessel density) ([2]; 3 mg/kg oral daily): 91.2%
inhibition rate of CD31‐positive microvessels (microvessel density) ([2]; […] oral daily): 76.3%
HUVEC tube formation (HUVEC [4]): few enclosed tubes were detected
%TGI (SW620 tumor xenografts; SW620 (colon), 3 mg/kg p.o. daily, 18 d, 3 mg/kg): 83%
IC50 (HUVEC [5]): 2000 nM
circulation time in clinical trials [6]: long circulation time
toxicity in clinical trials [6]: manageable toxicity
constitutive HER2 signaling (HER2 [8]): nor the constitutive HER2 signaling in BT‐474 cells was affected
IC50 (HUVEC [10]): 0.1 nM
budding of the aortic ring (rat aortic rings): near complete inhibition
IC50 (HUVEC [12]): 0.2 nM

SMILES: CNC(=O)c1cc(Oc2ccc(NC(=O)Nc3ccc(Cl)c(C(F)(F)F)c3)cc2)ccn1 [Sorafenib]
IC50 (HUVEC [12]): 195 nM

SMILES: CCN(CC)CCNC(=O)c1c(C)[nH]c(/C=C2\C(=O)Nc3ccc(F)cc32)c1C [Sunitinib, reference compound]
inhibition rate of CD31‐positive microvessels (microvessel density) ([2]; 50 mg/kg oral daily): 63.6%
IC50 (HUVEC [12]): 18.5 nM

— PMC5891194 (Cancer Science, 2018)
